# Laboratory results: ChEMBL document CHEMBL1123812, “Pyrroloisoquinoline antidepressants. 2. In-depth exploration of structure-activity relationships” (J Med Chem, 1987)
# Active and inactive are the calls of the source.
# Tests used:
# [1] = species on record: Mus musculus; experiment: Antagonism of tetrabenazine (TBZ)-induced depression measured in mice by motor activity; format: functional; conditions: Mus musculus; read-out: ED50
# In short: (§1)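 Nonfasted male Swiss Webster mice, 18–24 g, ten per dose level and in saline controls. Test compound given ip 30 min before tetrabenazine 32 mg/kg ip; dose expressed as free base. Motor activity and ptosis scored. Control response ≤90% corrected by Abbott's formula.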
# [2] = species on record: Mus musculus; experiment: Antagonism of tetrabenazine (TBZ)-induced depression in mice measured for ptosis; format: functional; conditions: Mus musculus; read-out: ED50; in short: as §1
# [3] = biological target: Adrenergic receptor alpha-1 (Rattus norvegicus) (UniProt P15823+P23944+P43140); experiment: Binding affinity towards alpha-1 adrenergic receptor at 1.0 uM concentration; format: protein assay
# In short: (§2)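 Rat brain crude synaptic membranes in 20 mM NaHEPES pH 7.5. Ligands: α1 cortex […] 0.4 nM, nonspecific with (-)-NE 100 μM, 30 min at 25 °C. […] D2 striatum [3H]spiperone 0.05 nM with (+)-butaclamol 1 μM, 45 min at 37 °C. S1 cortex [3H]5-HT 1 nM plus glutathione and MgCl2, with 5-HT 10 μM, 20 min at 37 °C. […] Samples filtered on GF/B and counted.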
# [4] = biological target: D(2) dopamine receptor (Rattus norvegicus) (UniProt P61169); experiment: Binding affinity towards dopamine receptor D2 at 1.0 uM concentration; in short: as §2
# Sequence of D(2) dopamine receptor (Rattus norvegicus) (P61169 whole entry): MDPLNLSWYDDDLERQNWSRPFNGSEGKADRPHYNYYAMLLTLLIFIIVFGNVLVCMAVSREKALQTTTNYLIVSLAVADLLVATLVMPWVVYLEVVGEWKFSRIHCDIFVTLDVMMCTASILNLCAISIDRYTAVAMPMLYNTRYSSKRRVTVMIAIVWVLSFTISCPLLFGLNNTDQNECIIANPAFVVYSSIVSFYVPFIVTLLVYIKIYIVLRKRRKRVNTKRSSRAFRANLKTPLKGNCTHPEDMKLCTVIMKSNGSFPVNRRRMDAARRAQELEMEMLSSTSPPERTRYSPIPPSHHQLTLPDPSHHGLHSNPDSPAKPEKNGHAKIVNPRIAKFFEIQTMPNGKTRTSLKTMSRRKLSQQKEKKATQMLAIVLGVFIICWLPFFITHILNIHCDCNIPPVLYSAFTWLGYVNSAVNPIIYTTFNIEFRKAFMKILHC
# [5] = biological target: Muscarinic acetylcholine receptor (Rattus norvegicus) (UniProt P08482+P08483+P08485+P08911+P10980); experiment: Binding affinity towards Muscarinic acetylcholine receptor at 1.0 uM concentration; format: protein assay
# [6] = biological target: Sodium-dependent serotonin transporter (Rattus norvegicus) (UniProt P31652); experiment: Ability to inhibit the uptake of [3H]- serotonin(5-HT) 0.1 uM concentration at rat brain synaptosomes; format: functional, subcellular
# Sequence of Sodium-dependent serotonin transporter (Rattus norvegicus) (P31652 whole entry): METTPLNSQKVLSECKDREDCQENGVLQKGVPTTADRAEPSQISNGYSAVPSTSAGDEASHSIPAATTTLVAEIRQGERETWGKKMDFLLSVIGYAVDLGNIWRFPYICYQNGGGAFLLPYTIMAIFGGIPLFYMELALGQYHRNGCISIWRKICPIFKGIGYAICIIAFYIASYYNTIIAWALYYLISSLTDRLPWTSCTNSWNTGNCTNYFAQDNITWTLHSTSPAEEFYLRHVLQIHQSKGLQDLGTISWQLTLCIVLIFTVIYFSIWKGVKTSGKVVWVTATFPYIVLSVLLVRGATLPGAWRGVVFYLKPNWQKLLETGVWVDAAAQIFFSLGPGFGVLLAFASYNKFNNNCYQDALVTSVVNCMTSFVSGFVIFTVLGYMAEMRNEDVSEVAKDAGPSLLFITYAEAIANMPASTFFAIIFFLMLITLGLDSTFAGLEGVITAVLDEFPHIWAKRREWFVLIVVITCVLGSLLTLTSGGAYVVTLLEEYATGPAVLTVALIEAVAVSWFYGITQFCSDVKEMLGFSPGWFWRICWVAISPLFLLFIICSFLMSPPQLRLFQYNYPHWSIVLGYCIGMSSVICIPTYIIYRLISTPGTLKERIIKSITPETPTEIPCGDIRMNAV
# In short: (§3)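 Male Wistar rat brain synaptosomes (P2 fraction): hypothalamus for NE, striatum for DA, cerebral cortex for 5-HT. Buffer is Tris- or HEPES-buffered salt medium with glucose, ascorbate and nialamide, pH 7.4 at 37 °C. Preincubated 10 min at 37 °C with compound. Uptake started with [3H]NE 100–300 nM, [3H]DA 50–300 nM or [3H]5-HT 100–200 nM, incubated 3 min (DA) or 6–10 min (NE, 5-HT). Blanks held on ice. Filtered, counted by scintillation.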
# [7] = biological target: Norepinephrine transporter (Rattus norvegicus) (UniProt Q9WTR4); experiment: Ability to inhibit the uptake of [3H]norepinephrine (NE) 0.1 uM concentration at rat brain synaptosomes; format: functional, subcellular; in short: as §3
# Sequence of Norepinephrine transporter (Rattus norvegicus) (Q9WTR4 as listed by the source): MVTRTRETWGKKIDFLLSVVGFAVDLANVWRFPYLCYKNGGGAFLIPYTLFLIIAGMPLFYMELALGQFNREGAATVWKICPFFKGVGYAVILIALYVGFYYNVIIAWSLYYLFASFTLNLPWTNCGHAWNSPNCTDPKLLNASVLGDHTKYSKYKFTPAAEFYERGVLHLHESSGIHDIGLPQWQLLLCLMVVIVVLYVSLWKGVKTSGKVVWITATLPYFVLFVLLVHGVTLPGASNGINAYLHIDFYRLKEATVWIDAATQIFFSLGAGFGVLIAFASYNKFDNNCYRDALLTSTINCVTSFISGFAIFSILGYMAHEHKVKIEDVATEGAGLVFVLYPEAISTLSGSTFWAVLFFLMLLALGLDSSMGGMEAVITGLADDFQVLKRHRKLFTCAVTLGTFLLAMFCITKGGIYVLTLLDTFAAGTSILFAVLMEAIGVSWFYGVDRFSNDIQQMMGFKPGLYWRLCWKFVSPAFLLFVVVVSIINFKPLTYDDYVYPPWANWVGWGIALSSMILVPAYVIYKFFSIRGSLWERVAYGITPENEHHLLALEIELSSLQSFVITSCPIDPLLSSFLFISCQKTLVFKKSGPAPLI
# [8] = biological target: Sodium-dependent dopamine transporter (Rattus norvegicus) (UniProt P23977); experiment: Ability to inhibit the uptake of [3H]dopamine (DA) 0.1 uM concentration at rat brain synaptosomes; format: functional, subcellular; in short: as §3
# Sequence of Sodium-dependent dopamine transporter (Rattus norvegicus) (P23977 whole entry): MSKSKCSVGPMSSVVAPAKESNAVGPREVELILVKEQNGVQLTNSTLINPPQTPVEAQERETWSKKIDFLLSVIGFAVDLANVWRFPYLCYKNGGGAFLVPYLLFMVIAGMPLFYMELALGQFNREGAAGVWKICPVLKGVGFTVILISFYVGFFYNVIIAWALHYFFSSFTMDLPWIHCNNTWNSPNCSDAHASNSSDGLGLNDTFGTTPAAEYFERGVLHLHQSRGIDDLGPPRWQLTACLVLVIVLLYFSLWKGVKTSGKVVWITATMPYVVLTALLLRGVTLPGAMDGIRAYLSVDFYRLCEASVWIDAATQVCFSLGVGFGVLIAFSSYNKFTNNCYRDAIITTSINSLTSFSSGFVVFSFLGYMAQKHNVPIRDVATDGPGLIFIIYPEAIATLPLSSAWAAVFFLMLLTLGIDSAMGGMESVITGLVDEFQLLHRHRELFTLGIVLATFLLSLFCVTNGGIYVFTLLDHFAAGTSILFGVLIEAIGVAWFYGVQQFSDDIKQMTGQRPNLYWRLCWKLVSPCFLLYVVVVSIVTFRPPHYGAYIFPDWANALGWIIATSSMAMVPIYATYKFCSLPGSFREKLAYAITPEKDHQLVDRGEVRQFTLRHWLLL
# [9] = test system: Mus musculus; experiment: Ability to antagonise intraperitoneal dose; inactive (<10% antagonism) at 30 mgjkg is represented as I-30.; format: functional, organism-based; in short: as §1
# [10] = test system: Mus musculus; experiment: Ability to antagonise intraperitoneal dose; inactive (<10% antagonism) at 30 mg/kg is represented as I-30.; format: functional, organism-based; design: dose 30 mg/kg; in short: as §1
# [11] = biological target: Serotonin 2 (5-HT2) receptor (Rattus norvegicus) (UniProt P30994+P08909+P14842); experiment: Binding affinity towards 5-hydroxytryptamine 2 receptor at 1.0 uM concentration; format: protein assay; in short: as §2
# Sequence of Serotonin 2 (5-HT2) receptor (Rattus norvegicus) (P08909 whole entry, looked up): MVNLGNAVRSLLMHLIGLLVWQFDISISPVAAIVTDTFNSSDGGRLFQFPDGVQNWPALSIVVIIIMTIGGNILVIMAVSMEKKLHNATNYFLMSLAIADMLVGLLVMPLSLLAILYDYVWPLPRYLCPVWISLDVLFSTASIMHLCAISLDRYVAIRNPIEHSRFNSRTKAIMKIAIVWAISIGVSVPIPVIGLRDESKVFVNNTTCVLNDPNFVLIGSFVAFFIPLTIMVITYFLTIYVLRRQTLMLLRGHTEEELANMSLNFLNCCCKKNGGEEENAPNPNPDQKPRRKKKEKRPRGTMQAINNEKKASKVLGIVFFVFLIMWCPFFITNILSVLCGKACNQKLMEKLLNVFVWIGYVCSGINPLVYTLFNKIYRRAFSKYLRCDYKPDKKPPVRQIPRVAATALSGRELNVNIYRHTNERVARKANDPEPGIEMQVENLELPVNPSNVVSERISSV
# Sequence of Serotonin 2 (5-HT2) receptor (Rattus norvegicus) (P14842 whole entry, looked up): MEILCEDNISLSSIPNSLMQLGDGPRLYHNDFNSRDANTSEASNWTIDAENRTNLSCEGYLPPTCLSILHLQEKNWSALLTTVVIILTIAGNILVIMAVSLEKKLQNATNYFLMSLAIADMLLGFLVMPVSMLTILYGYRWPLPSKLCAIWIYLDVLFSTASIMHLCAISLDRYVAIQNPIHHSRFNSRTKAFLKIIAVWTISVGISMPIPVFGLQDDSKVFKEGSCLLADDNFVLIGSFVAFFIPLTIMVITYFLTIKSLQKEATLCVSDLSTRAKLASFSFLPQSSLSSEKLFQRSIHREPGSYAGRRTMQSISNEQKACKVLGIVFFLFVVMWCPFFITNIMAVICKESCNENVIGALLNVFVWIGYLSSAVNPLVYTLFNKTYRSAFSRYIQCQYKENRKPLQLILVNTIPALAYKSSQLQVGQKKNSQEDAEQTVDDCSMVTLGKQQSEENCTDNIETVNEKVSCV
# Sequence of Serotonin 2 (5-HT2) receptor (Rattus norvegicus) (P30994 whole entry, looked up): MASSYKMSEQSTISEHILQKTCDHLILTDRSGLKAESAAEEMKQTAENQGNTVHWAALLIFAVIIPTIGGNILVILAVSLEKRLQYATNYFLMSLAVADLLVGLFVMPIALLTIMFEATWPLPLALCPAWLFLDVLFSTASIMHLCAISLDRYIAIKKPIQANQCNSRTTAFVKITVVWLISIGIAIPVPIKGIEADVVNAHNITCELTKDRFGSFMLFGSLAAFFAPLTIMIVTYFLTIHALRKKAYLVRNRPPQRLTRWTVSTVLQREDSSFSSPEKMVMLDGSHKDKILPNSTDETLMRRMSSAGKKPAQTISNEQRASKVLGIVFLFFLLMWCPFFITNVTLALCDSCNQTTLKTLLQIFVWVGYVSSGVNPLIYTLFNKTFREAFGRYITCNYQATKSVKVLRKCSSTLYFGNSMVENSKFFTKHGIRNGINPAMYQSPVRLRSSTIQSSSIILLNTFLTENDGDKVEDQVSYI
# [12] = species on record: Mus musculus; experiment: Gross behavioral effects ascertained in mice; W indicates weak stimulant or depressant activity of little significance.; format: functional, organism-based
# In short: (§4)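 Male Swiss Webster mice, 18–24 g, three per dose, given ip doses of 1, 3, 10, 30, 100 and 300 mg/kg. Observed for gross behavior and held for 4 days. Scored as weak (W), stimulant (S), depressant (D) or convulsant (C).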
# [13] = species on record: Mus musculus; experiment: Gross behavioral effects ascertained in mice; S indicates significant stimulant properties.; format: functional, organism-based; in short: as §4
# [14] = biological target: Adrenergic receptor alpha-2 (Rattus norvegicus) (UniProt P22086+P19328+P22909); experiment: Binding affinity towards alpha-2 adrenergic receptor at 1.0 uM concentration; format: protein assay
# [15] = biological target: Norepinephrine transporter (Rattus norvegicus, UniProt Q9WTR4); experiment: Inhibition of uptake of tritiated norepinephrine (NE) in rat synaptosomes; format: subcellular, Brain
# Sequence of Norepinephrine transporter (Q9WTR4 whole entry): as the sequence (Q9WTR4 as listed by the source) above
# [16] = biological target: Sodium-dependent dopamine transporter (Rattus norvegicus, UniProt P23977); experiment: Inhibition of the uptake of tritiated dopamine (DA) in rat synaptosomes; format: subcellular, Brain
# Sequence of Sodium-dependent dopamine transporter (P23977 whole entry): as the sequence (P23977 whole entry) above
# [17] = biological target: Serotonin 1 (5-HT1) receptor (Rattus norvegicus) (UniProt P28564+P30940+P19327+P28565); experiment: Binding affinity towards serotonin S1 receptor at 1.0 uM; format: protein assay; in short: as §2
# [18] = biological target: T1, Adrenergic receptor alpha-1 (Rattus norvegicus, UniProt P15823+P23944+P43140); experiment: Binding affinity towards alpha-1 adrenergic receptor; format: protein assay
# T1 sequence (P15823 whole entry): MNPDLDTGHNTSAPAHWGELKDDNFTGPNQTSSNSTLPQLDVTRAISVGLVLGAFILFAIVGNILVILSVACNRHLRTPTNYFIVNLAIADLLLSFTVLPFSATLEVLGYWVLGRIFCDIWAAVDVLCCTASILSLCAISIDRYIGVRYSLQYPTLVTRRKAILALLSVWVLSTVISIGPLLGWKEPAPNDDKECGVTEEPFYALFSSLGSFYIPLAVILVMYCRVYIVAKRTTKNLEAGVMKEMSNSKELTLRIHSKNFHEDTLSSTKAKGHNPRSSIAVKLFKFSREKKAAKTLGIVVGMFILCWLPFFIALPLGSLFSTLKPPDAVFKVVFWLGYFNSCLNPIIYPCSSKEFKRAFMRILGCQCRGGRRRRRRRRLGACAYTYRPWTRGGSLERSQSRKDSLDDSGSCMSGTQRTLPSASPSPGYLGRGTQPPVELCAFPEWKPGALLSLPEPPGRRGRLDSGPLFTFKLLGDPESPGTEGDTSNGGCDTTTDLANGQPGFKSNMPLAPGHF
# T1 sequence (P23944 whole entry): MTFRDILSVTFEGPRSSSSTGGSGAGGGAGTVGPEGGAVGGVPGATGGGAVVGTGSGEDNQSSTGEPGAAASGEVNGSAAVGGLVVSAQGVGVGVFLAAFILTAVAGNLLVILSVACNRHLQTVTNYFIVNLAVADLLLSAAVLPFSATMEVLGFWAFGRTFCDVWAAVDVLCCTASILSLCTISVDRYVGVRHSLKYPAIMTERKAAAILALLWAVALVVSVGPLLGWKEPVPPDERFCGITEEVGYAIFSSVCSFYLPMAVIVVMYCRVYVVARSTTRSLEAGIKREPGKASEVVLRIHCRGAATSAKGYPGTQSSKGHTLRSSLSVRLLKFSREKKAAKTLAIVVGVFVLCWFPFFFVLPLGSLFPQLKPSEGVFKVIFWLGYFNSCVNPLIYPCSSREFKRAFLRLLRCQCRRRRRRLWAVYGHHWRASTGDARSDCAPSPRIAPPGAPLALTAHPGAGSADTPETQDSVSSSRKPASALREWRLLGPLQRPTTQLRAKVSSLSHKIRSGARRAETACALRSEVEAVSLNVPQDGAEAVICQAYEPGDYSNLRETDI
# T1 sequence (P43140 whole entry): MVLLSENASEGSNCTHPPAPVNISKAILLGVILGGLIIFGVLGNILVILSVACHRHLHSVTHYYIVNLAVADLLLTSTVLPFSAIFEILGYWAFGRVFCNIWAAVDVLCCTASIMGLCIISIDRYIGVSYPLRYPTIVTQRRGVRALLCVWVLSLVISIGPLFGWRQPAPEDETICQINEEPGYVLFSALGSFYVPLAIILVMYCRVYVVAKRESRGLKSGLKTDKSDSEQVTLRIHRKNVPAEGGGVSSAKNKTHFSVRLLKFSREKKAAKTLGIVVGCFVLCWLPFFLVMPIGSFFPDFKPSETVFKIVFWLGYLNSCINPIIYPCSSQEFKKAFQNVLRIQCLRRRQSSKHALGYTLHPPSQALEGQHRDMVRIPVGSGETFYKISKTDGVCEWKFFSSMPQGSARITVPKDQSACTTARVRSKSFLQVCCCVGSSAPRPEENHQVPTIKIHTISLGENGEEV
# [19] = biological target: Sodium-dependent serotonin transporter (Rattus norvegicus) (UniProt P31652); experiment: Inhibition of tritiated serotonin(5-HT) uptake at 0.1 uM concentration; format: functional; in short: as §3
# [20] = biological target: Sodium-dependent dopamine transporter (Rattus norvegicus) (UniProt P23977); experiment: Inhibition of tritiated dopamine (DA) uptake at 0.1 uM concentration; format: functional; in short: as §3
# [21] = species on record: Rattus norvegicus; experiment: Ability to inhibit the uptake of tritiated norepinephrine (NE) at 0.1 uM concentration; format: functional; in short: as §3
structure (smiles),measurement,setting,value
Br.CSc1ccc([C@@H]2CN3CCC[C@H]3c3ccccc32)cc1,ED50,[1],> 75 mg/kg
same,ED50,[2],10.9 mg/kg
same,inhibition,[3],43%
same,inhibition,[4],28%
same,inhibition,[5],0%
c1ccc(C[C@H]2CN3CCC[C@H]3c3ccccc32)cc1,inhibition,[6],32%
same,inhibition,[7],69%
same,inhibition,[8],19%
same,ED50,[9],inactive
same,ED50,[10],inactive
c1ccc([C@@H]2CN3CCC[C@@H]3c3ccccc32)cc1 (stereo in doubt; (-)-7b),inhibition,[11],58%
same,inhibition,[4],14%
same,behavior,[12],Partial stimulant
c1ccc([C@@H]2CN3CCC[C@@H]3c3ccccc32)cc1 (stereo in doubt; (+)-7b),inhibition,[4],40%
same,behavior,[13],Stimulant
same,inhibition,[14],64%
Br.COc1ccc([C@@H]2CN3CCC[C@@H]3c3ccccc32)cc1OC,ED50,[1],2 mg/kg
same,ED50,[2],0.13 mg/kg
same,Ki,[15],3.4 nM
same,inhibition,[3],58%
same,inhibition,[4],-1%
same,inhibition,[5],-1%
same,behavior,[12],Partial stimulant
same,Ki,[16],71.9 nM
same,inhibition,[14],15%
O=C(CCCN1CCC(O)(c2ccc(Cl)cc2)CC1)c1ccc(F)cc1,inhibition,[17],58%
Br.Clc1ccccc1[C@@H]1CN2CCC[C@H]2c2ccccc21,Ki,[18],41 nM
same,ED50,[1],> 30 mg/kg
same,inhibition,[11],10%
same,inhibition,[19],19%
same,ED50,[2],2.5 mg/kg
same,inhibition,[4],54%
same,behavior,[12],Partial stimulant
same,inhibition,[20],9%
same,Inhibition,[21],41%
COc1cccc2c1[C@H](c1ccccc1)CN1CCC[C@@H]21,ED50,[1],20.7 mg/kg
same,inhibition,[19],31%
same,ED50,[2],13.9 mg/kg
same,behavior,[12],Weak
same,inhibition,[20],0%
same,Inhibition,[21],5%
CNCCC(Oc1ccc(C(F)(F)F)cc1)c1ccccc1 (configuration not stated),inhibition,[4],12%
same,inhibition,[17],13%
C[C@@H]1[C@@H](c2ccccc2)c2ccccc2[C@@H]2CCCN12,inhibition,[6],12%
same,inhibition,[7],4%
same,inhibition,[8],0%
same,behavior,[12],Weak
same,ED50,[9],inactive
same,ED50,[10],inactive
COc1ccccc1[C@@H]1CN2CCC[C@H]2c2ccccc21,inhibition,[19],-2%
same,inhibition,[20],-3%
same,Inhibition,[21],65%
